The target in test [1] is T1, Liver carboxylesterase 1 (Oryctolagus cuniculus, UniProt P12337).
T1 sequence (P12337 whole entry): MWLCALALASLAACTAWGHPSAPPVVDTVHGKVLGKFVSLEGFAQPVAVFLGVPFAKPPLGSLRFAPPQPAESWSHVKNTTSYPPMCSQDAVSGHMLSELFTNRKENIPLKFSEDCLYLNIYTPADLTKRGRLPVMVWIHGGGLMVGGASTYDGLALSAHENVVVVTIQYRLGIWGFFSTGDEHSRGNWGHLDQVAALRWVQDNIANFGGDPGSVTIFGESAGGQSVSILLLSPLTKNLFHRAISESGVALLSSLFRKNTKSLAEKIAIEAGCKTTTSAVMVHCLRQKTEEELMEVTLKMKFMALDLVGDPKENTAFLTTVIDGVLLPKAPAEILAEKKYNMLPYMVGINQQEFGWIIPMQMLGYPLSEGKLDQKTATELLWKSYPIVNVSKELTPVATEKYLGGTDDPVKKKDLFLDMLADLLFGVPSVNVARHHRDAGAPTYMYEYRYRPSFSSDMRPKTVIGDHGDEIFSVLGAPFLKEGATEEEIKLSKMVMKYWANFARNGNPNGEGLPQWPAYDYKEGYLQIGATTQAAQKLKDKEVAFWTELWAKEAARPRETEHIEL
As to the kind of experiment: Inhibition constant against rabbit liver carboxylesterase using 4-MUA (4-methylumbelliferone acetate). Summed up: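 Pure enzyme (hCE1 or rabbit CE) was incubated with 0.75 mM 4-methylumbelliferone acetate in 50 mM Hepes, pH 7.4. 4-Methylumbelliferone release was read fluorimetrically (excitation 365 nm, emission 460 nm) over 1 min, where the rate was linear. Inhibitor dilution series were run, and Ki was obtained by fitting fractional inhibition to a partially competitive inhibition equation.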

Test [2] has as its target T1, Liver carboxylesterase 1. The test is described as follows: Inhibition constant against rabbit liver carboxylesterase (rCE) using nitrophenyl acetate (o-NPA) as substrate. Summed up:
(§1)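 Pure rCE prepared per earlier work. Spectrophotometric multiwell assay with 3mM o-NPA. Inhibitor and substrate were dispensed first, then enzyme was added. A420 was read every 15 s for 5 min and compared with no-inhibitor wells. Inhibitor range started at 1 pM. Duplicates, with 50 µM BNPP and DMSO/no-enzyme controls. Ki came from a partially competitive inhibition equation fit.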

Test [3] concerns the target T2, Liver carboxylesterase 1 (Homo sapiens, UniProt P23141).
T2 sequence (P23141 whole entry): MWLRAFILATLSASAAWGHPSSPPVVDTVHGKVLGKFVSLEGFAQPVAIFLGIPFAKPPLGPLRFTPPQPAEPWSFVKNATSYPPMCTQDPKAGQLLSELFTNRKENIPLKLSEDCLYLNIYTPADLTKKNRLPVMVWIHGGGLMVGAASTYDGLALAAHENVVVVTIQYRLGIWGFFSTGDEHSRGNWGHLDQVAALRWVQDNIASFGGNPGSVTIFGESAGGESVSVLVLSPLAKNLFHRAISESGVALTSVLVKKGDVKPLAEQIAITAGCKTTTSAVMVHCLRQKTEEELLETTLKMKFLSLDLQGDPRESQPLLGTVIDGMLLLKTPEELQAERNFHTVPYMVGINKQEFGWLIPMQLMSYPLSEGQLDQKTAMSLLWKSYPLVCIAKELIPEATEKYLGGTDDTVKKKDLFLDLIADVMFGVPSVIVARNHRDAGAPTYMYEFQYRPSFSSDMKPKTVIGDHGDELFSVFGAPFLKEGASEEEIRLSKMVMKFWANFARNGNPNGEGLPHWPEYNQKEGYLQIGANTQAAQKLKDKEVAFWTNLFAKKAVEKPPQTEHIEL
The test is described as follows: Inhibition constant against human liver carboxylesterase 1 using o-NPA (nitrophenyl acetate). Summed up: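 Purified hCE1 was assayed in multiwell plates with 3 mM o-nitrophenyl acetate, with enzyme added last. Absorbance change at 420 nm was read every 15 s for 5 min and compared with no-inhibitor wells. Inhibitor concentrations started at 1 pM, and assays were run in duplicate with 50 µM BNPP and DMSO/no-enzyme controls. Ki came from fitting to a partially competitive inhibition equation.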

The target of test [4] is T2, Liver carboxylesterase 1. As to the kind of experiment: Inhibition constant against human liver carboxylesterase 1 using 4-MUA (4-methylumbelliferone acetate). The gist of the method:
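Pure enzyme (hCE1 or rabbit CE) was incubated with 0.75 mM 4-methylumbelliferone acetate in 50 mM Hepes, pH 7.4. Inhibitor dilution series were run, and Ki was obtained by fitting fractional inhibition to a partially competitive inhibition equation.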

For test [5], the target named is T1, Liver carboxylesterase 1. As to the kind of experiment: Inhibition constant against rabbit liver carboxylesterase using CPT-11. The gist of the method: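 Purified rabbit CE was used with CPT-11 as the substrate. CPT-11 and SN-38 were quantified by HPLC with fluorescence detection.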
Test [6] has as its target T2, Liver carboxylesterase 1. The test is described as follows: Inhibition constant against human liver carboxylesterase 1 (hCE1) using nitrophenyl acetate (o-NPA) as substrate.
Test [7] addresses T1, Liver carboxylesterase 1. As to the kind of experiment: Inhibition constant against rabbit liver carboxylesterase using o-NPA (nitrophenyl acetate). The gist of the method:
as §1

Structures are written as SMILES.

The term Ki denotes the equilibrium dissociation constant of an inhibitor or competing ligand from its target. Turning to `Cc1ccc(C(=O)C(=O)c2ccccc2)cc1[N+](=O)[O-]`, the Ki on Liver carboxylesterase 1 [1] was determined as 4 nM; at Liver carboxylesterase 1 [2], 11.9 nM; on Liver carboxylesterase 1 [3], 295 nM; at Liver carboxylesterase 1 [4] it was 7.5 nM; at Liver carboxylesterase 1 [5], 24.1 nM.

For the molecule `O=C(C(=O)c1ccc(Cl)cc1)c1ccc(Cl)cc1`, the Ki on Liver carboxylesterase 1 [1] turned out to be 1.3 nM; at Liver carboxylesterase 1 [2], 9.5 nM; on Liver carboxylesterase 1 [6], 182 nM; on Liver carboxylesterase 1 [3], 182 nM; on Liver carboxylesterase 1 [4] it was 1.6 nM; on Liver carboxylesterase 1 [5], 43 nM. The Ki on Liver carboxylesterase 1 [7] amounted to 9.5 nM.

`O=C(C(=O)c1ccc(Cl)cc1)c1ccccc1`: the Ki is 1.7 nM at Liver carboxylesterase 1 [1]; 23.9 nM at Liver carboxylesterase 1 [2]; 47.4 nM on Liver carboxylesterase 1 [3]; 5.4 nM on Liver carboxylesterase 1 [4]; 52.5 nM on Liver carboxylesterase 1 [5].

On to `Cc1ccc(C(=O)C(=O)c2ccccc2)cc1C`, for which the Ki is 4.4 nM at Liver carboxylesterase 1 [1]; 108 nM on Liver carboxylesterase 1 [2]; 99.1 nM on Liver carboxylesterase 1 [3]; 18.8 nM on Liver carboxylesterase 1 [4]; 240 nM on Liver carboxylesterase 1 [5].

Turning to `O=C(C(=O)c1ccc(Br)cc1)c1ccc(Br)cc1`, the inhibition constant (Ki) on Liver carboxylesterase 1 [1] was determined as 0.17 nM; on Liver carboxylesterase 1 [2] it was 4.1 nM; on Liver carboxylesterase 1 [4], 0.029 nM; at Liver carboxylesterase 1 [5], 25 nM.

As to `O=C(C(=O)c1ccc(C(=O)C(=O)c2ccccc2)cc1)c1ccccc1`, the Ki on Liver carboxylesterase 1 [1] stood at 2.1 nM; at Liver carboxylesterase 1 [2], 6.1 nM; at Liver carboxylesterase 1 [5], 14.1 nM.

Values taken from ChEMBL document CHEMBL1143603, “Identification and characterization of novel benzil (diphenylethane-1,2-dione) analogues as inhibitors of mammalian carboxylesterases” (J Med Chem, 2005).
